Drawing on ChEMBL document CHEMBL1152633, “Synthesis and biological evaluation of flavan-3-ol derivatives as positive modulators of GABAA receptors” (Bioorg Med Chem, 2009), this text covers Activity, EC50 and fold change (FC) for 28 compounds.

By EC50 is commonly meant the concentration that produces a half-maximal response.

The target of test [1] is T1, GABA-A receptor; alpha-1/beta-2/gamma-2 (Homo sapiens) (UniProt P14867+P47870+P18507). Kind of test: Modulatory activity at human GABAA alpha-1-beta-2-gamma-2L receptor expressed in Xenopus laevis oocytes assessed as potentiation of GABA EC5-induced currents at 30 uM by two-electrode voltage clamp assay. Type of test: cell-based. Particulars: Oocyte. In a few lines: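 Stage V–VI oocytes were injected with 2–3 ng cRNA (α:β:γ 1:1:2) and kept 3–4 days at 16 °C in ND96 with pyruvate, theophylline and gentamycin. Two-electrode voltage clamp was run in ND96 at pH 7.5 with 3 M KCl electrodes. Test drug was co-applied with GABA EC5, with a 5–10 min washout between applications. Currents were normalised to a reference modulator at the same concentration on the same cell (n ≤ 5).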
(In general: Two-electrode voltage clamp holds a large cell at a set potential and records current.)

Test [2] addresses T2, GABA-A receptor; alpha-1/beta-2/gamma-2 (Homo sapiens, UniProt P14867+P18507+P47870).
T2 sequence (P14867 whole entry): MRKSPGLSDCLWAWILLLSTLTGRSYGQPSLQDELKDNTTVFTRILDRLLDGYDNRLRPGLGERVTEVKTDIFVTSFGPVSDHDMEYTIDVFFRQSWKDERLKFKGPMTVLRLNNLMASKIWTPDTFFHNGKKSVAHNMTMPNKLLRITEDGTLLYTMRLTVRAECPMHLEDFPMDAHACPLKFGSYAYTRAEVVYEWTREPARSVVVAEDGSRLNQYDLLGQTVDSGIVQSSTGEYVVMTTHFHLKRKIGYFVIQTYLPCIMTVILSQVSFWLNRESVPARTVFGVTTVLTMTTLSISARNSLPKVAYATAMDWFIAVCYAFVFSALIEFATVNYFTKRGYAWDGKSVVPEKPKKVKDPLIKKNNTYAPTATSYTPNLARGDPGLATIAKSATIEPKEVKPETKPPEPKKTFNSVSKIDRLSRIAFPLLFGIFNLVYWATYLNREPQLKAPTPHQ
T2 sequence (P47870 whole entry): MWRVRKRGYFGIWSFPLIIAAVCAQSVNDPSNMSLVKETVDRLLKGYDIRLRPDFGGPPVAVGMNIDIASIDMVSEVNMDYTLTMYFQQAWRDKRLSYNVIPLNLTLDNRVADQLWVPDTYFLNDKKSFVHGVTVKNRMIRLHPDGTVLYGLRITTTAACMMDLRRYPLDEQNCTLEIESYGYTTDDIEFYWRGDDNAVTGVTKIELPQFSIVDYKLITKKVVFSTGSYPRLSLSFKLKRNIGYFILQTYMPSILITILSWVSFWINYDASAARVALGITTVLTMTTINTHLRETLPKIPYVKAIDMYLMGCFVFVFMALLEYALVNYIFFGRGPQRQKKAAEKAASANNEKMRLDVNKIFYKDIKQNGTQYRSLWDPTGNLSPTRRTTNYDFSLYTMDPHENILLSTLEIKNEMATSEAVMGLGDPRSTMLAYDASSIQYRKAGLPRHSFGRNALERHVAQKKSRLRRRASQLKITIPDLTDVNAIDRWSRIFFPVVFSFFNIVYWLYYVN
T2 sequence (P18507 whole entry): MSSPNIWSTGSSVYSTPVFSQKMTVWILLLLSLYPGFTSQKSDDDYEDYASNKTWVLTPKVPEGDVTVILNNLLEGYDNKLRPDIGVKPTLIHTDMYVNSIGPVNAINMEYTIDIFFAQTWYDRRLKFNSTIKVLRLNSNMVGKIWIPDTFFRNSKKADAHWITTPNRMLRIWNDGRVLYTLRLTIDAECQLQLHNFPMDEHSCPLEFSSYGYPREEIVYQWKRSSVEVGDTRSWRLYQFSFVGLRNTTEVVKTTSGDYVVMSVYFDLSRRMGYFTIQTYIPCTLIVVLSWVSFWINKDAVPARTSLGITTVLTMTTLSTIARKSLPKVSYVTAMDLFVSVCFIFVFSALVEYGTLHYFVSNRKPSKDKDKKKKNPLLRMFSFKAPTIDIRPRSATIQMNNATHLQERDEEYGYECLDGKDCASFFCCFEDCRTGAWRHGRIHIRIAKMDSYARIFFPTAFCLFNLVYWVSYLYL
Nature of the test: Modulatory activity at human GABAA alpha-1-beta-2-gamma-2L receptor expressed in Xenopus laevis oocytes assessed as potentiation of GABA EC5-induced currents by two-electrode voltage clamp assay. The format is cell-based, Oocyte. An outline of the steps:
(§1)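 Oocytes were injected with cRNA (α:β:γ 1:1:2) and incubated 3–4 days at 16 °C in ND96. TEVC was run in ND96 at pH 7.5, co-applying the drug at a range of concentrations with GABA EC5, with a 5–10 min washout between applications. Potentiation = (Idrug − IGABA) × 100/IGABA. Data are mean ± SEM, n ≥ 8, from at least two oocyte batches.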

Test [3] concerns the target T1, GABA-A receptor; alpha-1/beta-2/gamma-2 (Homo sapiens). Kind of test: Modulatory activity at human GABAA alpha-1-beta-2-gamma-2L receptor expressed in Xenopus laevis oocytes assessed as potentiation of GABA EC5-induced currents at 30 uM by two-electrode voltage clamp assay relative to untreated control. The format is cell-based. Particulars: Oocyte. An outline of the steps: as §1

Test [4] shares this target. Kind of test: Modulatory activity at human GABAA alpha-1-beta-2-gamma-2L receptor expressed in Xenopus laevis oocytes assessed as potentiation of GABA EC5-induced currents at 50 uM by two-electrode voltage clamp assay relative to untreated control. The format is cell-based. Particulars: Oocyte. An outline of the steps:
as §1

In the case of `COc1ccc([C@@H]2Oc3ccccc3C[C@@H]2OC(C)=O)cc1OC`, the Activity in test [1] is < 50%. In the case of `COc1ccc([C@@H]2Oc3ccccc3C[C@H]2OC(C)=O)cc1OC`, in test [1], the Activity was > 50%. In addition, in test [2], the EC50 was found to be 6.68 µM. Further, the fold change (FC) in test [3] is 14.7. On to `CC(=O)O[C@H]1Cc2ccccc2O[C@@H]1c1ccc(OCc2ccccc2)cc1`, for which, in test [1], the Activity was < 50%. Take `COc1cc([C@@H]2Oc3ccccc3C[C@H]2OC(C)=O)cc(Br)c1OC`: in test [1], the Activity was > 50%.

For `COc1ccc([C@@H]2Oc3ccc(C)cc3C[C@H]2OC(C)=O)cc1OC`, the Activity in test [1] was > 50%. With `COc1ccc([C@@H]2Oc3ccccc3C[C@@H]2OC(C)=O)cc1`, the Activity in test [1] was < 50%. Turning to `COc1ccc([C@@H]2Oc3cc(OCc4ccccc4)ccc3C[C@H]2OC(C)=O)cc1OC`, the Activity in test [1] is < 50%. Regarding `COc1ccc([C@H]2Oc3ccc(OC)cc3C[C@H]2OC(C)=O)cc1`, the Activity in test [1] is < 50%. For `COc1ccc([C@@H]2Oc3cc(O)ccc3C[C@@H]2OC(C)=O)cc1`, the Activity in test [1] was < 50%.

With `CC(=O)O[C@@H]1Cc2ccccc2O[C@H]1c1ccc2c(c1)OCO2`, the Activity in test [1] is > 50%. Turning to `COc1ccc([C@@H]2Oc3ccc(OC)cc3C[C@H]2OC(C)=O)cc1`, the Activity in test [1] is > 50%. In test [2], the EC50 is 15 µM. Regarding `COc1ccc([C@H]2Oc3cc(O)ccc3C[C@@H]2OC(C)=O)cc1OC`, the Activity in test [1] was < 50%.

As for `CC(=O)O[C@H]1Cc2ccccc2O[C@@H]1c1ccc2c(c1)OCO2`, the Activity in test [1] is > 50%. For `COc1ccc([C@H]2Oc3ccccc3C[C@@H]2OC(C)=O)cc1OC`, the Activity in test [1] was > 50%. For `COc1ccc([C@H]2Oc3cc(OCc4ccccc4)ccc3C[C@H]2OC(C)=O)cc1`, the Activity in test [1] is < 50%.

For the compound `COc1ccc([C@@H]2Oc3cc(OCc4ccccc4)ccc3C[C@H]2OC(C)=O)cc1`, in test [1], the Activity was < 50%. Turning to `COc1ccc([C@@H]2Oc3ccccc3C[C@H]2O)cc1`, the Activity in test [1] is < 50%. Turning to `CC(=O)O[C@H]1Cc2ccccc2O[C@H]1c1ccc(O)cc1`, the Activity in test [1] was < 50%. Regarding `CC(=O)O[C@H]1Cc2ccccc2O[C@@H]1c1ccc(O)cc1`, in test [1], the Activity was < 50%.

Consider `CC(=O)O[C@H]1Cc2ccccc2O[C@H]1c1ccc(OCc2ccccc2)cc1`, for which the Activity in test [1] was < 50%. As for `COc1ccc([C@@H]2Oc3ccccc3C[C@H]2OC(C)=O)cc1`, the Activity in test [1] stood at 700%. Also, the EC50 in test [2] came out at 13.7 µM. Besides, the fold change (FC) in test [4] came out at 8.5.

With `COc1ccc([C@@H]2Oc3cc(O)ccc3C[C@H]2OC(C)=O)cc1`, in test [1], the Activity was > 50%. Moreover, the fold change (FC) in test [4] amounted to 10.5. `COc1ccc([C@@H]2Oc3cc(O)ccc3C[C@H]2OC(C)=O)cc1OC`: in test [1], the Activity is > 50%. For the same compound, the EC50 in test [2] came to 12.1 µM. The fold change (FC) in test [3] was 12. Turning to `COc1ccc([C@H]2Oc3ccccc3C[C@H]2OC(C)=O)cc1`, the Activity in test [1] is < 50%. For `COc1ccc([C@H]2Oc3ccccc3C[C@@H]2OC(C)=O)cc1`, the Activity in test [1] was > 50%. In the case of `COc1ccc([C@H]2Oc3ccccc3C[C@H]2O)cc1`, in test [1], the Activity was < 50%.

Regarding `COc1ccc([C@H]2Oc3cc(OCc4ccccc4)ccc3C[C@@H]2OC(C)=O)cc1OC`, the Activity in test [1] is < 50%.

Take `COc1ccc([C@H]2Oc3ccc(C)cc3C[C@@H]2OC(C)=O)cc1OC`: the Activity in test [1] was < 50%.
